Measured values as given in ChEMBL document CHEMBL3259731, “Design, synthesis, and biological evaluation of novel FAK scaffold inhibitors targeting the FAK-VEGFR3 protein-protein interaction” (Eur J Med Chem, 2014).
Where a name gives a salt, the structure may show the parent alone. The source made the active and inactive calls. The rule behind the calls is not given here.

Key:
MDA-MB-231 = test: Cytotoxicity against human MDA-MB-231 cells assessed as growth inhibition at 50 uM after 72 hrs by MTS assay; type: functional, cell-based
Outline: (§1)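 MTS assay. Cells kept in DMEM with 10% FBS, plated at 5000 cells/well and left to attach overnight, then exposed to compound (screening at 50 µM) for 72 h at 37 °C. MTS reagent added for about 1 h, then absorbance read at 570 nm. Viability normalized to DMSO/untreated controls. Three independent experiments, 3–5 replicate wells per concentration.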

MIA PaCa-2 [1] = test: Cytotoxicity against human MIAPaCa2 cells transfected with retroviral expression vector pMSCV-LucSh assessed as growth inhibition at 50 uM after 72 hrs by MTS assay; type: functional, cell-based
Outline: (§2)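 Cells seeded at 5000/well, attached overnight, then given 50 µM of each analog for 72 h at 37 °C. MTS reagent added for about 1 h, absorbance read at 570 nm. Viability normalized to DMSO/untreated controls. Three independent experiments, each with 3–5 replicate wells per concentration. Cells kept in DMEM with 10% FBS.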

A-375 = test: Cytotoxicity against human A375 cells assessed as growth inhibition at 50 uM after 72 hrs by MTS assay; type: functional, cell-based; outline: as §1
PANC-1 = test: Cytotoxicity against human PANC1 cells transfected with retroviral expression vector pMSCV-LucSh assessed as growth inhibition at 50 uM after 72 hrs by MTS assay; type: functional, cell-based; outline: as §2
C8161 = test: Cytotoxicity against human C8161 cells assessed as growth inhibition at 50 uM after 72 hrs by MTS assay; type: functional, cell-based; outline: as §1
U-87MG ATCC = test: Cytotoxicity against human U87 cells assessed as growth inhibition at 50 uM after 72 hrs by MTS assay; type: functional, cell-based; outline: as §1
MIA PaCa-2 [2] = test: Induction of apoptosis in human MIAPaCa2 cells transfected with retroviral expression vector pMSCV-LucSh assessed as increase in PARP cleavage after 24 hrs; type: functional, cell-based
Outline: (§3)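 Cells seeded to reach about 80% confluence at 24 h, then drug-treated at increasing doses for 24 h at 37 °C. Lysed in 1% NP40 buffer with protease and phosphatase inhibitors. 30 µg protein run on SDS gel and transferred to PVDF. Immunoblotted overnight at 4 °C with caspase-3 and PARP rabbit polyclonals for cleavage products. ECL detection.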

[3] = target: T1, Focal adhesion kinase 1/vascular endothelial growth factor receptor 3 (Homo sapiens) (UniProt P35916+Q05397); test: Inhibition of FAK/VEGFR-3 interaction in human MIAPaCa2 cells transfected with retroviral expression vector pMSCV-LucSh assessed as reduction in VEGFR3 pan-phosphorylated tyrosine level after 24 hrs by immunoprecipitation assay; type: cell-based; details: MIA PaCa-2
Outline: (§4)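 Cells treated at increasing doses for 24 h, then lysed in NP40 buffer with inhibitors. 500 or 800 µg lysate precleared, then immunoprecipitated with FAK 4.47 or VEGFR3 9D9, with isotype IgG and no-antibody controls, overnight with Protein A/G beads at 4 °C. Immunoblotted for pan-phosphotyrosine (4G10), total FAK and total VEGFR3. Bands quantified by densitometry.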

[4] = target: Proto-oncogene tyrosine-protein kinase Src (Homo sapiens) (UniProt P12931); test: Inhibition of SRC (unknown origin) at 1 uM by Z'-LYTE assay relative to control
Outline: (§5)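 Z'-LYTE SelectScreen single-point biochemical kinase assay, done by an outside service. Compound at 1 µM with 100 µM ATP in the reaction. Percent inhibition calculated per the Z'-LYTE analysis protocol, as the mean of two independent runs.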

[5] = target: Epidermal growth factor receptor (Homo sapiens) (UniProt P00533); test: Inhibition of EGFR (unknown origin) at 1 uM by Z'-LYTE assay relative to control; outline: as §5
MCF7 [6] = test: Induction of apoptosis in human MCF7 cells overexpressing VEGFR-3/FAK assessed as increase in PARP cleavage after 24 hrs; type: functional, cell-based
Outline: (§6)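 MCF7-VEGFR3 cells grown to about 80% confluence, then given compound at the indicated concentrations for 24 h at 37 °C. Lysed in 1% NP40 buffer with phosphatase and protease inhibitors. 30 µg protein run by SDS-PAGE and immunoblotted with caspase-3 and PARP rabbit polyclonal antibodies, detected by ECL.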

Focal adhesion kinase 1 [7] = target: T2, Focal adhesion kinase 1 (Homo sapiens, UniProt Q05397); test: Inhibition of PTK2 (unknown origin) at 1 uM by Z'-LYTE assay relative to control; outline: as §5
Target sequence in this assay (Q05397 2-1052 limits assumed): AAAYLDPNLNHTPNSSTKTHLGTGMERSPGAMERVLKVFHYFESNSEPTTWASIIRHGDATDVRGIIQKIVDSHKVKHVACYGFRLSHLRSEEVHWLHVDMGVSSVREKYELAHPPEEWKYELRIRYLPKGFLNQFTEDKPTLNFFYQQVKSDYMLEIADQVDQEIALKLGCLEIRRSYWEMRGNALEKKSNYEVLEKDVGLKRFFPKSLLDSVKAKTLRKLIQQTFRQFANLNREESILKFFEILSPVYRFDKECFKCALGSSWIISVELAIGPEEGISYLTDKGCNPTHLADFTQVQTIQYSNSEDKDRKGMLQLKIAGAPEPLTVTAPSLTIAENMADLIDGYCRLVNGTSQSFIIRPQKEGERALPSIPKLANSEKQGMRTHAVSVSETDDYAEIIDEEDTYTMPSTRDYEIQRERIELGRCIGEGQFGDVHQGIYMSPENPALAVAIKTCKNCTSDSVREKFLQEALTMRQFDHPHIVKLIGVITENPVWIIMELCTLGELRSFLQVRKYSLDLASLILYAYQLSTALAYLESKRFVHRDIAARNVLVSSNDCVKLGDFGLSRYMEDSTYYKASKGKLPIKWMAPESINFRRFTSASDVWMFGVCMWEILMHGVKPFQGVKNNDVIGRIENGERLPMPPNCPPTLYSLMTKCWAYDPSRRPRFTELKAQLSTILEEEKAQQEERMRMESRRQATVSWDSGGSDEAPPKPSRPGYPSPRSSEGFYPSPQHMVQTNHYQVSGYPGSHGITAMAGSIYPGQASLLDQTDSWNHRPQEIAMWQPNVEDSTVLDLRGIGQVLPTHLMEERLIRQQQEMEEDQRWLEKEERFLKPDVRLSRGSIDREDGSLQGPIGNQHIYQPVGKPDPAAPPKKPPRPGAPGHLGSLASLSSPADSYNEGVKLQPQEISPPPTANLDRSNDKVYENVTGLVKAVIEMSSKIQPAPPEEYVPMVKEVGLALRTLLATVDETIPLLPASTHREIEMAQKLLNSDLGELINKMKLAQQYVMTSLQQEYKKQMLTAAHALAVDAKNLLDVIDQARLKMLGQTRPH

MCF7 [8] = test: Induction of apoptosis in human MCF7 cells overexpressing VEGFR-3/FAK assessed as increase in caspase-3 cleavage after 24 hrs; type: functional, cell-based; outline: as §6
[9] = target: Insulin-like growth factor 1 receptor (Homo sapiens) (UniProt P08069); test: Inhibition of IGF1R (unknown origin) at 1 uM by Z'-LYTE assay relative to control; outline: as §5
MCF7 [10] = test: Cytotoxicity against human MCF7 cells overexpressing VEGFR-3/FAK assessed as inhibition of colony formation at 10 uM after 14 days by 1,9-dimethyl-methylene blue staining-based assay; type: functional, cell-based
Outline: (§7)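 Colony formation. 700 cells/well seeded with compound added immediately, then incubated at 37 °C for 10–14 days (legend: 14 days). Colonies stained for 1 h with 0.25% 1,9-dimethyl-methylene blue in 50% methanol, washed, dried and scanned. Duplicate wells, three independent experiments.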

[11] = target: Vascular endothelial growth factor receptor 3 (Homo sapiens) (UniProt P35916); test: Inhibition of FLT4 (unknown origin) at 1 uM by Z'-LYTE assay relative to control
Outline: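 Z'-LYTE SelectScreen single-point biochemical kinase assay, run as a contracted service. Compound at 1 µM and ATP at 100 µM in the reaction. Percent inhibition calculated per the Z'-LYTE analysis protocol, given as the mean of two independent runs.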

[12] = target: T1, Focal adhesion kinase 1/vascular endothelial growth factor receptor 3 (Homo sapiens); test: Inhibition of FAK/VEGFR-3 interaction in human MIAPaCa2 cells transfected with retroviral expression vector pMSCV-LucSh assessed as reduction in VEGFR3 pan-phosphorylated tyrosine level after 24 hrs by densitometric analysis; type: cell-based; details: MIA PaCa-2; outline: as §4
[13] = target: T1, Focal adhesion kinase 1/vascular endothelial growth factor receptor 3 (Homo sapiens); test: Inhibition of FAK/VEGFR-3 interaction in human MCF7 cells assessed as decrease in VEGFR3 protein level at 10 uM after 24 hrs by immunoprecipitation assay; type: cell-based
Outline: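 MCF7-VEGFR3 cells treated with selected analogs for 24 h, then lysed in NP40 buffer. FAK immunoprecipitated with clone 4.47 after preclearing, 2 h antibody binding and overnight incubation with Protein A/G beads at 4 °C. Co-precipitated VEGFR3 and total FAK detected by immunoblot on 7.5% gel.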

[14] = target: RAC-alpha serine/threonine-protein kinase (Homo sapiens) (UniProt P31749); test: Inhibition of AKT1 (unknown origin) at 1 uM by Z'-LYTE assay relative to control; outline: as §5
[15] = target: Vascular endothelial growth factor receptor 2 (Homo sapiens) (UniProt P35968); test: Inhibition of KDR (unknown origin) at 1 uM by Z'-LYTE assay relative to control; outline: as §5
MIA PaCa-2 [16] = test: Induction of apoptosis in human MIAPaCa2 cells transfected with retroviral expression vector pMSCV-LucSh at 70 uM after 24 hrs by CellEvent/TMRM dye-based microscopic analysis; type: functional, cell-based
Outline: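 10,000 cells/well plated and adhered overnight, then drug added for 24 h. Stained with 5 µM CellEvent caspase-3/7 dye plus 2.5 µM TMRM in PBS, 30 min at 37 °C in the dark. Imaged by fluorescence microscopy, and bright-green apoptotic nuclei counted in 6–8 fields per condition. Percent apoptosis normalized to control, from three independent experiments, compared by Student t test.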

[17] = target: T1, Focal adhesion kinase 1/vascular endothelial growth factor receptor 3 (Homo sapiens); test: Inhibition of FAK/VEGFR-3 interaction in human MIAPaCa2 cells transfected with retroviral expression vector pMSCV-LucSh assessed as decrease in levels of VEGFR3 and phosphorylated tyrosine residues associated with FAK protein after 24 hrs by immunoprecipitation assay; type: cell-based; details: MIA PaCa-2; outline: as §4
[18] = target: T1, Focal adhesion kinase 1/vascular endothelial growth factor receptor 3 (Homo sapiens); test: Inhibition of FAK/VEGFR-3 interaction in human MIAPaCa2 cells transfected with retroviral expression vector pMSCV-LucSh assessed as decrease in levels of VEGFR3 and phosphorylated tyrosine residues associated with FAK protein after 24 hrs by densitometric analysis; type: cell-based; details: MIA PaCa-2; outline: as §4
[19] = target: Platelet-derived growth factor receptor alpha (Homo sapiens) (UniProt P16234); test: Inhibition of PDGFRA (unknown origin) at 1 uM by Z'-LYTE assay relative to control; outline: as §5
MCF7 [20] = test: Cytotoxicity against human MCF7 cells overexpressing VEGFR-3/FAK after 72 hrs by MTS assay; type: functional, cell-based; outline: as §1
MIA PaCa-2 [21] = test: Cytotoxicity against human MIAPaCa2 cells transfected with retroviral expression vector pMSCV-LucSh assessed as inhibition of colony formation at 10 uM after 14 days by 1,9-dimethyl-methylene blue staining-based assay; type: functional, cell-based
Outline: (§8)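 700 cells/well seeded, and compound added at once at the specified concentrations. Incubated 10–14 days at 37 °C (figure legend gives 14 days). Colonies stained with 0.25% 1,9-dimethyl-methylene blue in 50% methanol for 1 h, washed, dried and scanned. Run in duplicate and repeated three times independently.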

[22] = target: Vascular endothelial growth factor receptor 1 (Homo sapiens) (UniProt P17948); test: Inhibition of FLT1 (unknown origin) at 1 uM by Z'-LYTE assay relative to control; outline: as §5
[23] = target: Protein-tyrosine kinase 2-beta (Homo sapiens) (UniProt Q14289); test: Inhibition of PTK2B (unknown origin) at 1 uM by Z'-LYTE assay relative to control; outline: as §5
Focal adhesion kinase 1 [24] = target: T2, Focal adhesion kinase 1; test: Binding affinity to biotinylated human FAK FAT domain by biolayer interoferometry
Outline: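 Bio-layer interferometry on super streptavidin biosensor tips, pre-wetted in buffer for a baseline before FAT protein immobilization. Association and dissociation measured over 210 s at two small-molecule concentrations. Kon, Koff and Kd derived from the kinetic fits.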

MIA PaCa-2 [25] = test: Induction of apoptosis in human MIAPaCa2 cells transfected with retroviral expression vector pMSCV-LucSh assessed as increase in caspase-3 cleavage after 24 hrs; type: functional, cell-based; outline: as §3
MIA PaCa-2 [26] = test: Cytotoxicity against human MIAPaCa2 cells transfected with retroviral expression vector pMSCV-LucSh assessed as inhibition of colony formation at >10 uM after 14 days by 1,9-dimethyl-methylene blue staining-based assay; type: functional, cell-based; outline: as §8
MCF7 [27] = test: Cytotoxicity against human MCF7 cells overexpressing VEGFR-3/FAK assessed as inhibition of colony formation at >10 uM after 14 days by 1,9-dimethyl-methylene blue staining-based assay; type: functional, cell-based; outline: as §7

T1 sequence (P35916 whole entry, looked up): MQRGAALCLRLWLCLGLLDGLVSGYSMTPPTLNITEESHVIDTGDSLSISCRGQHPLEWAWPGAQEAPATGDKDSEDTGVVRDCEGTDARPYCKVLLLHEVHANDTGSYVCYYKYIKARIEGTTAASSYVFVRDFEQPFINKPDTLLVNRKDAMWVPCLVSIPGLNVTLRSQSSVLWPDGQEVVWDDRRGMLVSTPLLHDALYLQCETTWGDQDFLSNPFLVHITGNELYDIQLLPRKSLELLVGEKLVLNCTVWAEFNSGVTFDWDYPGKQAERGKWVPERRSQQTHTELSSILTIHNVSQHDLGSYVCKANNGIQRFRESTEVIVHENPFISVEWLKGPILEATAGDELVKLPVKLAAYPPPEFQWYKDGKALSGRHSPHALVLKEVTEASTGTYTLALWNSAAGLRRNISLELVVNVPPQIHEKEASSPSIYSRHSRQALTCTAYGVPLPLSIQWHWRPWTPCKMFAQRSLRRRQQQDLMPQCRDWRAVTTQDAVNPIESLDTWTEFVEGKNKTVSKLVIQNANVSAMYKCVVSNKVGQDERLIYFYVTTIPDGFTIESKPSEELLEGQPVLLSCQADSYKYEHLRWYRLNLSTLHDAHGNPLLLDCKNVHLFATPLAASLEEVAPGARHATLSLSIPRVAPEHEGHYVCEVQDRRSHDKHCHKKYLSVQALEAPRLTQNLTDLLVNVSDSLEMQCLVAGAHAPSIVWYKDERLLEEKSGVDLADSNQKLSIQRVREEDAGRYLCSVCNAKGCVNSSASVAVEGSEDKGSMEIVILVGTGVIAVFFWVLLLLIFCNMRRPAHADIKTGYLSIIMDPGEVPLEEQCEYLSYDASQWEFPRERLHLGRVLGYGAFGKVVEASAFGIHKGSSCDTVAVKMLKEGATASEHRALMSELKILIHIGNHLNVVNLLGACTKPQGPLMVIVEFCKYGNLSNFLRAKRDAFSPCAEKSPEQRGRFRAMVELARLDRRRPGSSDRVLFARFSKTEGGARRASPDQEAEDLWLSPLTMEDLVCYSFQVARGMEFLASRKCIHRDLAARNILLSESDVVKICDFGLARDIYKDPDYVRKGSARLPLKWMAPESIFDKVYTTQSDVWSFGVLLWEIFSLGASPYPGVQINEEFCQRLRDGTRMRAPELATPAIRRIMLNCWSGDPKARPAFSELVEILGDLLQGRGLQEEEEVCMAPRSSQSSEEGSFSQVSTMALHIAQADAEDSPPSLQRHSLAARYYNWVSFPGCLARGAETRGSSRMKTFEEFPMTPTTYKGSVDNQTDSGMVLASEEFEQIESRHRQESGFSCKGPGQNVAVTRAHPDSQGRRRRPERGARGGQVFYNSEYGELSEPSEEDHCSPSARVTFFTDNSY
T1 sequence (Q05397 whole entry, looked up): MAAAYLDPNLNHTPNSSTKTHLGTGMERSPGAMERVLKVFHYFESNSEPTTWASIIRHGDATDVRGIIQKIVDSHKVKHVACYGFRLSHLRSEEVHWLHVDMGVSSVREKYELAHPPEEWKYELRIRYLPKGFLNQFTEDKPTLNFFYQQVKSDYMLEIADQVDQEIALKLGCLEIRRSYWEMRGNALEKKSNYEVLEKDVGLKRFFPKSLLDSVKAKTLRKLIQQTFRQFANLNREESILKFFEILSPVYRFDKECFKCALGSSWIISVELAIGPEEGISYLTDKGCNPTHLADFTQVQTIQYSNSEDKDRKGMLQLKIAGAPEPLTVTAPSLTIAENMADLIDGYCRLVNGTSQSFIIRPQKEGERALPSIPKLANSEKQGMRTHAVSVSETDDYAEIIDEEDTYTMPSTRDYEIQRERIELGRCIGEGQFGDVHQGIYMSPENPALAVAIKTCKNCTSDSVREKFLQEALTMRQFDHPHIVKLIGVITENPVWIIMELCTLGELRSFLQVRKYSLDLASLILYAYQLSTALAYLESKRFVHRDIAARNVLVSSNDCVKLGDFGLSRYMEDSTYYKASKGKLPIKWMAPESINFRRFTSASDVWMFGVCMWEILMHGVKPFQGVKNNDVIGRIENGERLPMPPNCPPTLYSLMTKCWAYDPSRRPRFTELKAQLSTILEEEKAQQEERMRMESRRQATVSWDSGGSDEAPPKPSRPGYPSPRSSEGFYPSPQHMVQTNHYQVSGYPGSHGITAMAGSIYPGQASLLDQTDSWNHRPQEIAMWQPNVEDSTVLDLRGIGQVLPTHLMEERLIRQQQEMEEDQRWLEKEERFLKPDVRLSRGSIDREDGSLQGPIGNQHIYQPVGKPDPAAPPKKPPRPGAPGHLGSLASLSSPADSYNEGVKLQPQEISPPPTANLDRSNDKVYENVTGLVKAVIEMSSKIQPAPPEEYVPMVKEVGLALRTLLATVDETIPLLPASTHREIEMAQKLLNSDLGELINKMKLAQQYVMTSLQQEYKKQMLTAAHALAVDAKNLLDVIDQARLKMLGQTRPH
Chain of Protein-tyrosine kinase 2-beta (Homo sapiens) (Q14289 whole entry, looked up, the tested form may be a part): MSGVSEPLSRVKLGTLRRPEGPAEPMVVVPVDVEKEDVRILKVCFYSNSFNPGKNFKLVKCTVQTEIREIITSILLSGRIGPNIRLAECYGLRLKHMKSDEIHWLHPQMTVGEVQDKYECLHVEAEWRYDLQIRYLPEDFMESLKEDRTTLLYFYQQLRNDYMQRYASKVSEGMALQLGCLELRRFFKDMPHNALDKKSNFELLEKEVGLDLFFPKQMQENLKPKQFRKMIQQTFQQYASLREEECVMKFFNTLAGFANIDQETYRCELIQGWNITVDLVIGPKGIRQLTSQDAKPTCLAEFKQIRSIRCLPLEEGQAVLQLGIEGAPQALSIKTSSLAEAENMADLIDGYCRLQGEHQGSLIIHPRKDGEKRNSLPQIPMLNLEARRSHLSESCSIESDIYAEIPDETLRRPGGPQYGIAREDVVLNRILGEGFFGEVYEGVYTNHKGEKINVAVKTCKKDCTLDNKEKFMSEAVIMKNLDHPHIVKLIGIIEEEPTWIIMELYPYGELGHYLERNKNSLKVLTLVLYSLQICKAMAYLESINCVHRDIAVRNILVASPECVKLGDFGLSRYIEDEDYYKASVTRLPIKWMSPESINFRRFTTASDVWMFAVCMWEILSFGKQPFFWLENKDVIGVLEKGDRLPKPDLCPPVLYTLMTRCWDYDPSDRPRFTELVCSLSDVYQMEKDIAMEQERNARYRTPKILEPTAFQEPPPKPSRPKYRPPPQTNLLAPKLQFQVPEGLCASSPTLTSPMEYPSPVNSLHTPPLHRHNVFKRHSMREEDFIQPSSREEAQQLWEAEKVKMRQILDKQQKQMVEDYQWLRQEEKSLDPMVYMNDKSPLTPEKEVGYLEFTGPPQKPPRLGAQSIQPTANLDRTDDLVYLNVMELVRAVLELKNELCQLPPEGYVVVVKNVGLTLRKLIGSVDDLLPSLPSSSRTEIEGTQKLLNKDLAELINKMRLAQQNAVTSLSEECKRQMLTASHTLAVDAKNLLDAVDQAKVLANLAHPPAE
Chain of Vascular endothelial growth factor receptor 3 (Homo sapiens) (P35916 whole entry): as the sequence (P35916 whole entry, looked up) above
Chain of Proto-oncogene tyrosine-protein kinase Src (Homo sapiens) (P12931 2-536 limits assumed): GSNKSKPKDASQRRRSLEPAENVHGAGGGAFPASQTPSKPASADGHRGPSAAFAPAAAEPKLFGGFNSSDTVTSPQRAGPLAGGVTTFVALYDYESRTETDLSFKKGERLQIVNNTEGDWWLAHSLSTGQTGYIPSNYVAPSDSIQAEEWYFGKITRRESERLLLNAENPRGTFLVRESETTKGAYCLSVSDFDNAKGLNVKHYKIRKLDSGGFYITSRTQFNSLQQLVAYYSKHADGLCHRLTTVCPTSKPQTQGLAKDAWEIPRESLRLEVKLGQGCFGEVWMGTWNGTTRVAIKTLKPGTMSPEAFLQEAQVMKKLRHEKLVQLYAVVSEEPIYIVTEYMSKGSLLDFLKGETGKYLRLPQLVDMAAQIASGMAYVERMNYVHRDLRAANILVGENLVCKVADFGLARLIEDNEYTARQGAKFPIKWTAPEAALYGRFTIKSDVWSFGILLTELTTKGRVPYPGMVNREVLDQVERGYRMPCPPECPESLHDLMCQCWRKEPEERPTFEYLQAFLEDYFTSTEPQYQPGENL

## CCCN(CCN(C)C)c1ccccn1
MDA-MB-231
  growth inhibition (GI): inactive
MIA PaCa-2 [1]
  growth inhibition (GI): inactive
A-375
  growth inhibition (GI): inactive
PANC-1
  growth inhibition (GI): inactive
C8161
  growth inhibition (GI): inactive
U-87MG ATCC
  growth inhibition (GI): inactive

## CCCCCCCCN(CCN(C)C)c1ccccn1
MDA-MB-231
  growth inhibition (GI): Active
MIA PaCa-2 [1]
  growth inhibition (GI): Active
A-375
  growth inhibition (GI): Active
PANC-1
  growth inhibition (GI): Active
C8161
  growth inhibition (GI): Active
U-87MG ATCC
  growth inhibition (GI): Active

## CN(C)CCN(Cc1ccc(Cl)cc1)c1ccc2ccccc2n1
MIA PaCa-2 [2]
  Activity: Dose-dependent effect
[3]
  inhibition: Dose-dependent effect
[4]
  inhibition: 3%
MIA PaCa-2 [1]
  growth inhibition (GI): Active
[5]
  inhibition: 4%
MCF7 [6]
  Activity: Dose-dependent effect
Focal adhesion kinase 1 [7]
  inhibition: 13%
MCF7 [8]
  Activity: Dose-dependent effect
PANC-1
  growth inhibition (GI): Active
[9]
  inhibition: 11%
MCF7 [10]
  inhibition: Active
[11]
  inhibition: 4%
[12]
  inhibition: Dose-dependent effect
[13]
  inhibition: Active
[14]
  inhibition: 7%
[15]
  inhibition: 14%
MIA PaCa-2 [16]
  Activity: Active
[17]
  inhibition: Dose-dependent effect
[18]
  inhibition: Dose-dependent effect
[19]
  inhibition: 8%
MCF7 [20]
  Activity: Active
MIA PaCa-2 [21]
  inhibition: Active
[22]
  inhibition: 1%
[23]
  inhibition: 0%
Focal adhesion kinase 1 [24]
  Kd: 18 nM
MIA PaCa-2 [25]
  Activity: Dose-dependent effect

## CCCCCCCCCCCCN(CCN(C)C)c1ccccn1
MDA-MB-231
  growth inhibition (GI): Active
MIA PaCa-2 [1]
  growth inhibition (GI): Active
A-375
  growth inhibition (GI): Active
PANC-1
  growth inhibition (GI): Active
C8161
  growth inhibition (GI): Active
U-87MG ATCC
  growth inhibition (GI): Active

## CN(C)CCN(Cc1ccc(Cl)cc1)c1ccccn1 [CHLORPYRAMIN HYDROCHLORIDE]
[3]
  inhibition: Dose-dependent effect
[12]
  inhibition: Dose-dependent effect
MIA PaCa-2 [26]
  inhibition: Active
MCF7 [27]
  inhibition: Active
[17]
  inhibition: Dose-dependent effect
[18]
  inhibition: Dose-dependent effect
Focal adhesion kinase 1 [24]
  Kd: 570 nM

## CN(C)CCNc1ccccn1
MDA-MB-231
  growth inhibition (GI): inactive
MIA PaCa-2 [1]
  growth inhibition (GI): inactive
A-375
  growth inhibition (GI): inactive
PANC-1
  growth inhibition (GI): inactive
C8161
  growth inhibition (GI): inactive
U-87MG ATCC
  growth inhibition (GI): inactive
Focal adhesion kinase 1 [24]
  Activity: inactive

## CCCCCCCCCCN(CCN(C)C)c1ccccn1
MDA-MB-231
  growth inhibition (GI): Active
MIA PaCa-2 [1]
  growth inhibition (GI): Active
A-375
  growth inhibition (GI): Active
PANC-1
  growth inhibition (GI): Active
C8161
  growth inhibition (GI): Active
U-87MG ATCC
  growth inhibition (GI): Active

## CCCCCCN(CCN(C)C)c1ccccc1
MDA-MB-231
  growth inhibition (GI): inactive
MIA PaCa-2 [1]
  growth inhibition (GI): inactive
A-375
  growth inhibition (GI): inactive
PANC-1
  growth inhibition (GI): inactive
C8161
  growth inhibition (GI): inactive
U-87MG ATCC
  growth inhibition (GI): inactive
